Sampled rows, rich in hits. Any-hit rate of the full collection: about 4.1%.
Kir21 block – Kir2.1 (mouse) channel inhibition. HEK293-Kir2.1, FluxOR thallium flux fluorescence; hits give low values. B-score at 10 µM. 0.85% of 310,000 active. AID 1672;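 active means fluorescence ratio B-score at or below minus 3 SD of library scores, with starting-brightness B-score within 2 SD, cut at about -4.2 in these data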;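 further: channel flux triggered by added potassium and thallium sulfate stimulus; B-score of peak minus minimum fluorescence over baseline after thallium stimulus; more negative B-score means stronger Kir2.1 block with less thallium influx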
MrgX1 allo act – allosterically activates human MrgX1 receptor signaling | Q96LB2 | MrgX1-HEK293, Fluo-4 calcium flux, FDSS; hits give high values | B-score at 10 µM | 0.63% of 310,000 active;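 active means plate-corrected calcium response at least 3 library SD above typical, normal starting fluorescence, not activating the receptor alone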;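 further: compound read alongside a low EC10 to EC30 dose of BAM8-22 agonist; peak minus trough fluorescence over baseline measured at the second addition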
Target sequence (Q96LB2 whole entry, looked up): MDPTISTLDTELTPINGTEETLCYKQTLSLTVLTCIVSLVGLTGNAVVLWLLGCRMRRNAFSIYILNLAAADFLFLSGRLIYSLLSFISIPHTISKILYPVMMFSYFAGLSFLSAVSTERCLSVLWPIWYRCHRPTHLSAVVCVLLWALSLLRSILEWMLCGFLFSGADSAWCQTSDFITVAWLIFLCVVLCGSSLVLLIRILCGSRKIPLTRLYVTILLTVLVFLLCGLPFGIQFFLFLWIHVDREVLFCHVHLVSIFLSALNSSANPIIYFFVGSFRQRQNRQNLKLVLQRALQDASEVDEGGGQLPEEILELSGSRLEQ
MrgX1 ag – activates human MrgX1 receptor signaling; Q96LB2; MrgX1-HEK293 cells, Fluo-4 calcium fluorescence, agonist mode; hits give high values; B-score at 10 µM; 0.44% of 310,000 active;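 active means calcium response B-score plate-corrected fluorescence ratio at least 3 library SD, with starting fluorescence B-score inside 5 SD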
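Material: MrgX1-expressing HEK293 cells / Dosing: compound as first of three additions / Incubation: overnight seeding, then 1 h dark dye loading / Signal: Fluo-4 NW calcium fluorescence / Evaluation: B-scored fluorescence response ratio / Benchmarks: positive and negative control wells on each plate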
RGS4 inh – human RGS4 inhibition | HEK293 M3R/RGS4 inducible, Fluo-4 calcium flux; hits give high values; triggered by carbachol at its EC20 | B-score at 10 µM | 0.45% of 310,000 active | AID 463165;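 active means B-score, a plate-corrected calcium signal, over three deviations above library mean, with baseline fluorescence within five deviations of library mean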;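 further: RGS4 expression induced by doxycycline in cells with stable M3 receptor; B-score is computed from the integrated fluorescence ratio over baseline after carbachol; higher B-score means a larger calcium signal and so more RGS4 inhibition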
Target sequence (P49798 whole entry, looked up): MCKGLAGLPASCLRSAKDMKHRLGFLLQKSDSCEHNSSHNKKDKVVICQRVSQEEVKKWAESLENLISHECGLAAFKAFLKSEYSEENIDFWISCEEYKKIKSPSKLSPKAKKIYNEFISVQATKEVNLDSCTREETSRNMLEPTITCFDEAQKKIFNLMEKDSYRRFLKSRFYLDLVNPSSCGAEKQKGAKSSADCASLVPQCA
MrgX1 antag – human MrgX1 receptor antagonism, primary screen | MRGX1-HEK293 calcium flux, Fluo-4, BAM8-22 antagonism; hits give low values | B-score at 10 µM | 1.3% of 310,000 active | AID 588676;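 active means calcium-response B-score plate-corrected more than 3 library SD below zero, starting fluorescence within 5 deviations, no agonist response on first addition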;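 further: peak minus trough fluorescence over baseline after final BAM8-22 challenge near maximal dose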
RGS4 pot – RGS4 potentiation or activation; HEK293 M3R/inducible RGS4, carbachol calcium flux Fluo4; hits give low values; B-score at 10 µM; 0.92% of 310,000 active; AID 463111;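 active means B-score of the integrated calcium signal more than 4 SD below the library mean, with starting fluorescence not abnormally high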;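 further: negative B-score means reduced calcium response which marks RGS4 activation or potentiation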
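Material: M3R-expressing HEK293 line, RGS4 induced by doxycycline | Schedule: Overnight RGS4 induction, 30 min dye load 37 °C, 20 min compound RT | Measured by: Fluo4 fluorescence kinetic imaging of calcium | Read-out: Integrated calcium ratio converted to B score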
RGS4 activ val – RGS4 activation, validation assay; inhibition, % at 10 µM; HEK293 M3R/RGS4 inducible, carbachol calcium flux Fluo4; shares compounds with RGS4 pot; 89% of 1,100 active;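 active means inhibition above 3 SD of the buffer control wells, cut at about 41% in these data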;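 further: signal is the integrated peak-minus-minimum Fluo4 fluorescence over baseline ratio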
M3R Ca counter – RGS4 activator counter-screen hit in non-induced cells | shares compounds with RGS4 pot | HEK293 M3R non-induced RGS4, Fluo4 calcium flux; after carbachol challenge at its EC90 | inhibition, % at 10 µM | 82% of 1,100 active;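 active means inhibition exceeding 3 SD of buffer-only control wells, cut at about 26% in these data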;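 further: percent drop in integrated peak-minus-baseline over baseline Fluo4 ratio after carbachol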
Large screens that a line does not name were inactive (follow-up assays come after a bar, where shown).

CC(=O)Nc1ccc(OCCCNC(=O)c2c(-c3ccccc3)noc2C)cc1	RGS4 pot -8.56 | RGS4 activ val inactive | M3R Ca counter inactive
c1ccc(-c2cc(-c3nc4ccccc4[nH]3)c3ccccc3n2)cc1	RGS4 pot -9.55 | RGS4 activ val 93.5 | M3R Ca counter 77.3
Cc1ccc(N)c(C(O)(C(F)(F)F)C(F)(F)F)c1	none
COc1ccc(-c2cc(C(=O)N3CCN(c4cccc(C)c4C)CC3)c3ccccc3n2)cc1OC	RGS4 pot -8.5 | RGS4 activ val 52 | M3R Ca counter inactive
COc1ccc(-n2c(O)c(C=Nc3ccccc3)c3ccccc3c2=O)cc1	none
NC(=O)CSc1nnc(C2CC2)n1-c1ccccc1	none
CCC[C@@H](CN[C@@H](CNC)[C@H](C)CC)NCC1CCC(C(C)(C)C)CC1 (stereo partly specified)	none
CCn1c(SCC(=O)Nc2ccc(F)cc2)nc2ccccc2c1=O	none
Cc1ccc(-c2cc(-c3ccccc3)no2)cc1	none
CCOC(=O)CC(NC(=O)c1cccs1)c1ccc(OCC)cc1 (stereo unspecified)	none
COCCCN(CC(=O)O)S(=O)(=O)c1ccccc1	none
CC(=O)c1cn(CC(=O)Nc2ccccc2F)c2ccccc12	none
CCN1CCN(Cc2cccc(Oc3ccccc3)c2)CC1	RGS4 pot -8.01 | RGS4 activ val 61.5 | M3R Ca counter 83.8
CCOC(=O)C1=C(C)OC(N)=C(C#N)C1c1cc(OC)c2c(c1)OCO2 (stereo unspecified)	none
c1ccc(Cn2c(CN3CCCC3)nc3ccccc32)cc1	RGS4 pot -8.53 | RGS4 activ val inactive | M3R Ca counter 83.8
CN(Cc1ccccc1)C(=O)COc1ccc(Br)cc1Cl	none
CCOC(=O)c1ccc(NC(=O)N2CCc3ccccc3C2)cc1	RGS4 pot -8.86 | RGS4 activ val 83.5 | M3R Ca counter 44.3
C=CCNc1nc(N2CCCCC2)c(C#N)c2c1CN(Cc1ccccc1)CC2	RGS4 pot -8.9 | RGS4 activ val 94 | M3R Ca counter 81
O=c1[nH]c2ccccc2cc1CN(Cc1cccnc1)S(=O)(=O)c1ccc(Cl)cc1	MrgX1 allo act 7.28, RGS4 pot -7.8 | RGS4 activ val 73.0 | M3R Ca counter 30.3
CC(/C=C/C=C/c1ccccc1)=N\NC(=O)c1cccnc1	none
O=C(NCc1ccccc1)NC(=O)c1ccncc1	none
O=C(OCn1ncc(Br)c(Br)c1=O)c1ccccc1Cl	none
CCN(CC)c1nc2c(s1)C(=O)CC(C)(C)C2	none
COc1ccc(-c2nc3cnccn3c2NCc2ccccc2)cc1SC1CCCCC1	RGS4 pot -10.9 | RGS4 activ val 92.5 | M3R Ca counter 85.8
Cc1c(C(=O)N2CCN(c3ccc(F)cc3)CC2)sc2ncnc(N3CCN(c4ccccn4)CC3)c12	RGS4 pot -8.9 | RGS4 activ val 92.0 | M3R Ca counter 83.8
Cc1ccc(NC(=O)Nc2cccc(C)n2)cc1	none
CCC(C(=O)OCC(=O)Nc1cc(Cl)cc(Cl)c1)c1ccccc1 (stereo unspecified)	RGS4 pot -8.43 | RGS4 activ val 73.5 | M3R Ca counter 25.8
C=C(C)CSc1nc2sc3c(c2c(=O)n1C1CCCCC1)CCN(C)C3	RGS4 pot -7.77 | RGS4 activ val 93.0 | M3R Ca counter 85.8
CCCCOc1ccc(C(O)C(CN2CCCCC2)c2ccccc2)cc1 (stereo unspecified)	RGS4 pot -7.61 | RGS4 activ val 58.0 | M3R Ca counter 83.8
